Source: ChEMBL document CHEMBL1212693, “Dorsomorphin inhibits BMP signals required for embryogenesis and iron metabolism” (Nat Chem Biol, 2008)
Active and inactive are the calls of the source.

What was measured:
[1] = species on record: Danio rerio; assay: Inhibition of BMPR1 in zebrafish assessed as penetrance of normal embryonic axis dorsalization at 10 uM treated continuously from 6 hrs post-fertilization measured at 48 hrs; parameters: scale not given: the % may be the effect or the level left
[2] = species on record: Mus musculus; assay: Inhibition of BMPR1-mediated Smad-5 phosphorylation in BMP4-stimulated mouse PASMC at 4 uM treated 30 mins before BMP4 challenge measured after 30 mins by immunoblot analysis
Outline: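 Wild-type mouse PASMCs were kept in RPMI with 0.5% FCS for 24 h. They were preincubated with compound or vehicle for 30 min, then stimulated for 30 min with recombinant BMP2, BMP4, BMP6 or BMP7 at 10 ng ml−1. Lysates in SDS buffer were immunoblotted with anti-phospho-SMAD1/5/8. Total SMAD1 and α-tubulin served as loading controls, and bands were quantified by phosphorimager.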

[3] = species on record: Danio rerio; assay: Inhibition of BMPR1 in zebrafish assessed as severity of embryonic axis dorsalization at 10 uM treated continuously from 2 hrs post-fertilization measured after 48 hrs; parameters: scale not given: the % may be the effect or the level left
[4] = system: Mus musculus; assay: Inhibition of iron-dextran conjugate-induced hepcidin mRNA expression in C57BL/6 mouse at 10 mg/kg, iv after 6 hrs by qRT-PCR analysis; format: functional, organism-based; parameters: dose 10 mg/kg
[5] = species on record: Danio rerio; assay: Inhibition of BMPR1 in zebrafish assessed as penetrance of mild embryonic axis dorsalization at 10 uM treated at 2 to 8 hrs post-fertilization measured at 48 hrs; parameters: scale not given: the % may be the effect or the level left
Outline: (§1)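 Compound added at the stated times and concentrations. Gross morphology scored visually at up to 48 h.p.f. for dorsalization of the embryonic axis.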

[6] = species on record: Danio rerio; assay: Inhibition of BMPR1 in zebrafish assessed as penetrance of moderate embryonic axis dorsalization at 10 uM treated at 2 to 4 hrs post-fertilization measured at 48 hrs; parameters: scale not given: the % may be the effect or the level left; outline: as §1
[7] = species on record: Danio rerio; assay: Inhibition of BMPR1 in zebrafish assessed as penetrance of moderate embryonic axis dorsalization at 0.2 uM treated at 3 hrs post-fertilization measured at 48 hrs; parameters: scale not given: the % may be the effect or the level left; outline: as §1
[8] = species on record: Danio rerio; assay: Inhibition of BMPR1 in zebrafish assessed as severity of embryonic axis dorsalization at 0.5 uM treated at 3 hrs post-fertilization measured at 48 hrs; parameters: scale not given: the % may be the effect or the level left
[9] = species on record: Danio rerio; assay: Inhibition of BMPR1 in zebrafish assessed as severity of embryonic axis dorsalization at 0.2 uM treated at 3 hrs post-fertilization measured at 48 hrs; parameters: scale not given: the % may be the effect or the level left
[10] = species on record: Danio rerio; assay: Inhibition of BMPR1 in zebrafish assessed as severity of embryonic axis dorsalization at 7.5 uM treated at 3 hrs post-fertilization measured at 48 hrs; parameters: scale not given: the % may be the effect or the level left
[11] = species on record: Danio rerio; assay: Inhibition of BMPR1 in zebrafish assessed as increase in pax2a expression at 10 uM treated at 12 hrs post-fertilization measured at 48 hrs
[12] = species on record: Danio rerio; assay: Toxicity in zebrafish assessed as survivability at 10 uM treated at 3 hrs post-fertilization measured at 48 hrs; format: organism-based; conditions: in vivo
[13] = species on record: Mus musculus; assay: Inhibition of BMPR1-mediated Smad-1 phosphorylation in BMP4-stimulated mouse PASMC at 4 uM treated 30 mins before BMP4 challenge measured after 30 mins by immunoblot analysis
Outline: (§2)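 PASMCs (wild-type or BMPR-II–deficient) were kept 24 h in RPMI with 0.5% FCS, preincubated 30 min with compound or vehicle, then stimulated 30 min with recombinant BMP (10 ng ml−1). Extracts in SDS-lysis buffer were immunoblotted for phospho-SMAD1/5/8, with total SMAD1 and α-tubulin as loading controls. Bands were quantitated by phosphorimager.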

[14] = species on record: Danio rerio; assay: Inhibition of BMPR1 in zebrafish assessed as penetrance of normal embryonic axis dorsalization at 7.5 uM treated at 3 hrs post-fertilization measured at 48 hrs; parameters: scale not given: the % may be the effect or the level left
[15] = species on record: Mus musculus; assay: Inhibition of BMPR1-mediated Smad-8 phosphorylation in BMP6-stimulated mouse BMPR2 deficient PASMC at 4 uM treated 30 mins before BMP6 measured after 30 mins by immunoblot analysis
[16] = species on record: Danio rerio; assay: Inhibition of BMPR1 in zebrafish assessed as penetrance of normal embryonic axis dorsalization at 10 uM treated at 2 to 6 hrs post-fertilization measured at 48 hrs; parameters: scale not given: the % may be the effect or the level left
[17] = Inhibition of Sprague-Dawley rat AMPK assessed as inhibition of [33P]ATP utilization after 30 mins by scintillation counting
[18] = species on record: Danio rerio; assay: Inhibition of BMPR1 in zebrafish assessed as severity of embryonic axis dorsalization at 10 uM treated continuously from 4 hrs post-fertilization measured after 48 hrs; parameters: scale not given: the % may be the effect or the level left
[19] = species on record: Danio rerio; assay: Inhibition of BMPR1 in zebrafish assessed as penetrance of moderate embryonic axis dorsalization at 10 uM treated at 4 to 8 hrs post-fertilization measured at 48 hrs; parameters: scale not given: the % may be the effect or the level left; outline: as §1
[20] = species on record: Mus musculus; assay: Inhibition of BMPR1-mediated Smad-1 phosphorylation in BMP2-stimulated mouse PASMC at 4 uM treated 30 mins before BMP2 challenge measured after 30 mins by immunoblot analysis; outline: as §2
[21] = species on record: Danio rerio; assay: Inhibition of BMPR1 in zebrafish assessed as penetrance of mild embryonic axis dorsalization at 2 uM treated at 3 hrs post-fertilization measured at 48 hrs; parameters: scale not given: the % may be the effect or the level left; outline: as §1
[22] = species on record: Danio rerio; assay: Inhibition of BMPR1 in zebrafish assessed as penetrance of moderate embryonic axis dorsalization at 10 uM treated continuously from 10 hrs post-fertilization measured at 48 hrs; parameters: scale not given: the % may be the effect or the level left; outline: as §1
[23] = species on record: Mus musculus; assay: Inhibition of BMPR1-mediated Smad-1 phosphorylation in BMP2-stimulated mouse BMPR2 deficient PASMC at 4 uM treated 30 mins before BMP2 challenge measured after 30 mins by immunoblot analysis; outline: as §2
[24] = species on record: Danio rerio; assay: Inhibition of BMPR1 in zebrafish assessed as severity of embryonic axis dorsalization at 2 uM treated at 3 hrs post-fertilization measured at 48 hrs; parameters: scale not given: the % may be the effect or the level left
[25] = species on record: Danio rerio; assay: Inhibition of BMPR1 in zebrafish assessed as severity of embryonic axis dorsalization at 10 uM treated continuously from 10 hrs post-fertilization measured at 48 hrs; parameters: scale not given: the % may be the effect or the level left
[26] = species on record: Danio rerio; assay: Inhibition of BMPR1 in zebrafish assessed as penetrance of moderate embryonic axis dorsalization at 7.5 uM treated at 3 hrs post-fertilization measured at 48 hrs; parameters: scale not given: the % may be the effect or the level left
[27] = species on record: Mus musculus; assay: Inhibition of BMPR1-mediated Smad-8 phosphorylation in BMP4-stimulated mouse BMPR2 deficient PASMC at 4 uM treated 30 mins before BMP4 measured after 30 mins by immunoblot analysis
[28] = system: Hep 3B2; assay: Inhibition of hepcidin mRNA expression in human Hep3B cells at 4 uM […] by qRT-PCR analysis; format: functional; conditions: 0.5 h
[29] = species on record: Mus musculus; assay: Inhibition of ALK2-mediated Smad-1 phosphorylation in BMPR2 deficient mouse PASMC at 10 uM by immunoblot analysis
Outline: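 BMPR-II–deficient mouse PASMCs (RPMI, 10% FBS) transiently transfected with constitutively active ALK2, ALK3 or ALK6 cDNA, or plasmid-only control. Incubated with or without compound (10 µM). Extracts lysed in SDS buffer, run on SDS-PAGE and immunoblotted for phospho-SMAD1/5/8; quantitated by phosphorimager.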

[30] = system: Mus musculus; assay: Inhibition of iron-dextran conjugate-induced Smad-8 phosphorylation in C57BL/6 mouse at 23 ug/g, iv after 1 hr; format: functional, organism-based
[31] = species on record: Danio rerio; assay: Inhibition of BMPR1 in zebrafish assessed as severity of embryonic axis dorsalization at 5 uM treated at 3 hrs post-fertilization measured at 48 hrs; parameters: scale not given: the % may be the effect or the level left

c1cc(-c2cnn3cc(-c4ccc(OCCN5CCCCC5)cc4)cnc23)ccn1 [DORSOMORPHIN]
35%: Activity [19]
Non-toxic: Activity [12]
27%: inhibition at 4 µM [28]
42%: Activity [26]
0%: Activity [1] | Activity [5] | Activity [7] | Activity [8] | Activity [9] | Activity [14] | Activity [16] | Activity [18] | Activity [21] | Activity [22] | Activity [24] | Activity [25]
10 µM: Ki [17]
19%: Activity [31]
active: inhibition [2] | inhibition [4] | Activity [11] | inhibition [13] | inhibition [15] | inhibition [20] | inhibition [23] | inhibition [27] | inhibition [29] | inhibition [30]
90%: Activity [6]
100%: Activity [3] | Activity [10]
